Results as given in BindingDB's records for doi:10.1021/acs.jmedchem.9b01547 (University of Oxford, 2020).

Assays:
[1] = molecular target: T1, Utrophin (Homo sapiens, UniProt P46939); experiment: Activation of human utrophin-1 in mouse mdx myoblasts by H2K-mdx utrnA-luc assay
Summary of the method: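 Firefly luciferase reporter gene assay in H2K-mdx utrnA-luc cells (mouse mdx myoblasts carrying a human muscle-specific utrophin A promoter). EC50 from non-linear regression curve fit of 2 biological replicates, 3 technical replicates each.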

[2] = molecular target: T1, Utrophin; experiment: Activation of human utrophin-1 in iDMD cells by HTRF assay
Summary of the method: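 HTRF quantification of human utrophin protein in lysates of treated iDMD cells, read at 620 and 665 nm emission; top concentration 10 μM. EC50 by non-linear regression curve fit from 2 biological replicates, each with 3 technical replicates.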

T1 sequence (P46939 whole entry): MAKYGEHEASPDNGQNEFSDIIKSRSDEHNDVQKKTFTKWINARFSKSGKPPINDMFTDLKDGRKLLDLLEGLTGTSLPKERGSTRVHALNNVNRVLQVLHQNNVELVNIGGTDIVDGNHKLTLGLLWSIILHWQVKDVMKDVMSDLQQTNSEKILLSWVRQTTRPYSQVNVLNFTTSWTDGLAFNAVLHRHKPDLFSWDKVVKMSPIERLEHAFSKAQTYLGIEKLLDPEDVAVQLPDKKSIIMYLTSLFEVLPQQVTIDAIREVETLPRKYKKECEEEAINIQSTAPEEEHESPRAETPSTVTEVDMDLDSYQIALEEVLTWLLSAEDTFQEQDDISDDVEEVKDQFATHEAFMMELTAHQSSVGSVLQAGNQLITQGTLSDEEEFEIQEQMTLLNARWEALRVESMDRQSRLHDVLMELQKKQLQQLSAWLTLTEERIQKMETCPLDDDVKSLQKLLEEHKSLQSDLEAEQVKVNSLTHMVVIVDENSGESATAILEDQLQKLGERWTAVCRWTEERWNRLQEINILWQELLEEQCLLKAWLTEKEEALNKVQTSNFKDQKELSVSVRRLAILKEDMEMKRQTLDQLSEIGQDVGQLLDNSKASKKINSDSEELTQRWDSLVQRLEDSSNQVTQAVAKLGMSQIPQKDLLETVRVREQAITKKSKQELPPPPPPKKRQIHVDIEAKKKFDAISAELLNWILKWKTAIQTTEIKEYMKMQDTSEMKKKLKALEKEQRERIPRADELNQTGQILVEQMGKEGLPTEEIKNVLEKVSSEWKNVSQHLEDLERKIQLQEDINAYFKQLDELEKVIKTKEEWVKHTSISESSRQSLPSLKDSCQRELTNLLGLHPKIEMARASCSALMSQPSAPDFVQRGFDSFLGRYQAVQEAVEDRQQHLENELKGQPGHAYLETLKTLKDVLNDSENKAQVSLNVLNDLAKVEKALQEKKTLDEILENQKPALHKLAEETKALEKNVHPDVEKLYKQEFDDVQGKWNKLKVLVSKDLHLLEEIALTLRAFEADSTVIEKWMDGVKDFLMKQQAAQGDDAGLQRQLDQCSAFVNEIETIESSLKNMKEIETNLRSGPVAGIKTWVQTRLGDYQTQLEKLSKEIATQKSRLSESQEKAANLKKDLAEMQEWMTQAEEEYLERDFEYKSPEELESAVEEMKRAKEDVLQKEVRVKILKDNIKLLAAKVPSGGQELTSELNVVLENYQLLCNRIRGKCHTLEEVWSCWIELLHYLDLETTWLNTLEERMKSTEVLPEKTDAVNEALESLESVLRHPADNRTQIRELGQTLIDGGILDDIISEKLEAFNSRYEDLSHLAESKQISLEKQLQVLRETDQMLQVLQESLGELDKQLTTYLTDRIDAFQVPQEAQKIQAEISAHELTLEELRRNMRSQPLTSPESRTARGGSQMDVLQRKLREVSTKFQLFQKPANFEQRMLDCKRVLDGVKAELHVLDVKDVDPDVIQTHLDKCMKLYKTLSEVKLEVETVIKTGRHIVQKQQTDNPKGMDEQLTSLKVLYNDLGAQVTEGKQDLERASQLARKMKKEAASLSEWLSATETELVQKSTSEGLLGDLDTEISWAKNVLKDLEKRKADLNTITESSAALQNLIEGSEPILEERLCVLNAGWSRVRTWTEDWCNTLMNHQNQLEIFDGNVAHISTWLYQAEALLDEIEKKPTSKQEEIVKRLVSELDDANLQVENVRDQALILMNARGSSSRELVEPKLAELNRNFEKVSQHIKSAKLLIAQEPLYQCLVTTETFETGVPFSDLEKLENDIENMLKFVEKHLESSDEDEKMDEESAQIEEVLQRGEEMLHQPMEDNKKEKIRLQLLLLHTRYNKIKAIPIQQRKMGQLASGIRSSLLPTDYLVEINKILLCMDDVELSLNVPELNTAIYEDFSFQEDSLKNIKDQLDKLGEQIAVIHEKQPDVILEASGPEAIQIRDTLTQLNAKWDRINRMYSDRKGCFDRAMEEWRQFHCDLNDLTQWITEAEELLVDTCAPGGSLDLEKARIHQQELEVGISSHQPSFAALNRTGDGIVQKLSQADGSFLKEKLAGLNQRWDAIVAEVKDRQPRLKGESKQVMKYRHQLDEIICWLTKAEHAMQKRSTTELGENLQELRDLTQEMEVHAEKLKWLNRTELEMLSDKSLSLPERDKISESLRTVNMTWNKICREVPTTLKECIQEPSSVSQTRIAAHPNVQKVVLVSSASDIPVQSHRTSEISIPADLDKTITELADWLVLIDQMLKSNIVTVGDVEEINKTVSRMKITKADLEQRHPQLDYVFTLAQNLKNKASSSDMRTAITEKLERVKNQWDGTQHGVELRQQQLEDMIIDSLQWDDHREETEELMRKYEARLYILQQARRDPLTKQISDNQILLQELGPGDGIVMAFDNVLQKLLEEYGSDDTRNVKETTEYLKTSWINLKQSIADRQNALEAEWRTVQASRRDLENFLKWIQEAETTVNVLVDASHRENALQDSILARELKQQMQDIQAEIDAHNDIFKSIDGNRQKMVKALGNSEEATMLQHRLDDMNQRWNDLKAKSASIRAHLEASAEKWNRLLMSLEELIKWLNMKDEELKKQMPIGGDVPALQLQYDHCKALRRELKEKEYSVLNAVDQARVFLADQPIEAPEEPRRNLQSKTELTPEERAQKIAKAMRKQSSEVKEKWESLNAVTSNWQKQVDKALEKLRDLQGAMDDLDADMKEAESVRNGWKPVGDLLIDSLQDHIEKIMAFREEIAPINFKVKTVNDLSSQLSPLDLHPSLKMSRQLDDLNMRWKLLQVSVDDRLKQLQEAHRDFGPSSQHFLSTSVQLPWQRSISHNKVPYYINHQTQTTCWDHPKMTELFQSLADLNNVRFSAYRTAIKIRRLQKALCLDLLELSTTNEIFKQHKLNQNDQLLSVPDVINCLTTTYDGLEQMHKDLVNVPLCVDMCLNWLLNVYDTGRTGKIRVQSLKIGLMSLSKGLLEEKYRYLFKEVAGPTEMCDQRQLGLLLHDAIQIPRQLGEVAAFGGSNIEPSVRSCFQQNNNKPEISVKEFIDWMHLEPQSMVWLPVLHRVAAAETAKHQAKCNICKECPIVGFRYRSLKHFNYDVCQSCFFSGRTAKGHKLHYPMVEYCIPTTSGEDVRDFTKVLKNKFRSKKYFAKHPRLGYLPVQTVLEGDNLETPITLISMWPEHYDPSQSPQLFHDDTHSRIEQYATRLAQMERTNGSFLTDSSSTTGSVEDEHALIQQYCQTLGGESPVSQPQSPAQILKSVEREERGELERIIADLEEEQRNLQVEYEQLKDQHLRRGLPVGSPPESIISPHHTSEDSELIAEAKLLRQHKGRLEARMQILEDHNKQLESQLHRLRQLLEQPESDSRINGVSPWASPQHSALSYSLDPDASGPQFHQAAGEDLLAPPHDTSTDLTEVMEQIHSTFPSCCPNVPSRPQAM

EC50 [1] [nM] | EC50 [2] [nM] | SMILES
370 | > 10000 | CCS(=O)(=O)c1ccc2oc(-c3ccc4c(c3)C=C[C@H](O)[C@H]4O)nc2c1
110 | 1280 | CCS(=O)(=O)c1ccc2oc(-c3ccc4ccccc4c3)nc2c1 [BMN 195]
120 | 8350 | CCS(=O)(=O)c1ccc2oc(-c3ccc4c(c3)[C@@H](O)[C@H](O)C=C4)nc2c1
